Measured values taken from PubChem BioAssay AID624467 (The Scripps Research Institute Molecular Screening Center, 2012).
Out of some 360,000 compounds screened, about 3,600 (1%) were called active. Many of the other results were omitted from the sample, so actives are more common in it than they were. Unmarked numbers belong to inactive results.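 Rule for the calls: active = activation above the mean activation of all test compounds in the run plus 3 SD (cut at about 38% in these data); inactive = the rest.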

target: Trace amine-associated receptor 1 (Homo sapiens) (UniProt Q96RJ0); assay: human TAAR1 agonists, primary screen, Fluo-8 calcium fluorescence, CHO RD-HGA16 cells (AID 624467); conditions: CHO RD-HGA16 TAAR1, Fluo-8 calcium fluorescence; at 3 µM; active compounds read high; vehicle wells 0%, saturating PEA agonist 100%
Procedure, shortened: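 Test system: RD-HGA16 (CHO) cells co-expressing Gα16 and hTAAR1 | Doses: Single dose, 3 µM | Schedule: 17-24 h seeding, 75 min 37 °C dye, 30 min RT | Evaluation: % activation from peak over basal fluorescence ratio, DMSO-to-PEA scaled | Technique: Kinetic Fluo-8 calcium fluorescence | Benchmarks: Low control DMSO, high control PEA (EC100)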

Trace amine-associated receptor 1 (Homo sapiens), sequence (Q96RJ0 whole entry, looked up): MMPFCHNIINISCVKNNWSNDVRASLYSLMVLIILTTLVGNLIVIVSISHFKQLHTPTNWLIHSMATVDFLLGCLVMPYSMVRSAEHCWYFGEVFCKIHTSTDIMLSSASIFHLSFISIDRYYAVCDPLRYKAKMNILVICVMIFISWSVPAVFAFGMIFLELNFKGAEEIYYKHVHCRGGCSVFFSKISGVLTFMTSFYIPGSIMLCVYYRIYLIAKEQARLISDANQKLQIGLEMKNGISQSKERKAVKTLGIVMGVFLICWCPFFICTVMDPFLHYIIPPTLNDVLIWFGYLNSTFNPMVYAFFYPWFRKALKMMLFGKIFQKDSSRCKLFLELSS

Row | Compound | activation
1 | CCCCc1c(-c2ccc(Br)cc2)ncn1CCc1ccccc1OC | 48% (active)
2 | CN(C(=O)c1cccc(NC(=O)C2CCN(C(=O)OC(C)(C)C)CC2)c1)C1CCC1 | 12.7%
3 | O=C(NCCCc1ccccc1)C(=O)NCC1OCCN1S(=O)(=O)c1ccccc1 (stereo unspecified) | 8.57%
4 | COc1ccc(C(C(O)C(=O)c2c[nH]c3ccccc23)N2CCN(c3ccccc3)CC2)cc1 (stereo unspecified) | 39.9% (active)
5 | CC1(C(=O)NS(=O)(=O)c2cccc(F)c2)CCN1C(=O)c1cccc2ccccc12 (stereo unspecified) | -0.17%
6 | COC(=O)C1=C(C)N(Cc2cccc(C(F)(F)F)c2)C(=NCc2cccc(C(F)(F)F)c2)NC1c1ccccc1C(F)(F)F (stereo unspecified) | -0.1%
7 | O=C(CSCc1ccc(Br)cc1)Nc1ccc(S(=O)(=O)N2CCCCCC2)cc1 | 23.4%
8 | O=C1CC(c2ccccc2)CC(O)=C1C=NCCN1CCOCC1 (stereo unspecified) | 2.73%
9 | COc1cccc(CNC(=O)[C@H]2CCCN2C(=O)[C@H]2CCCN2C(=O)c2cc(F)cc(F)c2)c1 | 2.08%
10 | O=C1CCCC(O)=C1C=NCCc1ccccc1 | 60.6% (active)
11 | CCN(c1ccccc1)S(=O)(=O)c1cccc(C(=O)NCc2ccccc2CN2CCOCC2)c1 | 5.65%
12 | Cc1cc(=O)[nH]c(Nc2cccc(Br)c2)n1 | 26.1%
13 | CCC(=O)Nc1nnc(S(=O)(=O)N2CCCc3ccccc32)s1 | 0.28%
14 | Cc1noc(C)c1NC(=O)Nc1ccc2c(c1)C(=O)N([C@H](C)CO)C[C@H](C)[C@H](CN(C)Cc1ccncc1)OCCCC[C@@H](C)O2 | 2.28%
15 | COC(=O)C1=C(C)N(Cc2ccccc2C(F)(F)F)C(=NCc2ccc(OC)cc2)NC1c1cccc(C(F)(F)F)c1 (stereo unspecified) | 9.5%
16 | COc1ccc(NC(=S)N2CCc3cc(OC)c(OC)cc3C2)cc1 | 2.44%
17 | CC(C)CNc1cccc2c1S(=O)(=O)N[C@H](C)CO2 | -0.59%
18 | N#CNC1=NCN(CCc2ccccc2)CN1 | 63.9% (active)
19 | O=C(CN1CCc2ccccc21)NC(c1ccccc1)c1ccccc1 | -0.06%
20 | COC(=O)c1ccc2nc(-c3ccc(OC)c(OC)c3)c(Cc3ccccc3)n2c1 | -2.01%
21 | CCCCSc1nc2c(c(=O)n1CC)SC(C)C2 (stereo unspecified) | 10%
22 | Cc1ccn2c(=O)c(C(=O)NCCC3=CCCCC3)c(O)nc2c1 | 75.2% (active)

Row | Compound | activation
23 | CC1(C(=O)NS(=O)(=O)c2cccc(OC(F)F)c2)CCN1C(=O)COc1ccc(Cl)cc1 (stereo unspecified) | 1.84%
24 | CCc1ccc(-c2nn(-c3ccccc3)cc2CSC(=N)N)cc1 | 99.3% (active)
25 | OC(CCl)CCl | 4.28%
26 | COc1ccc(-c2c(C#Cc3ccccc3)c3ccccc3n2C)cc1 | 1.86%
27 | O=C(NCCc1ccc(F)cc1)c1n[nH]c2ccccc12 | 1.79%
28 | O=C1Nc2ccccc2C1=NN=Cc1ccco1 | 0.51%
29 | c1ccc(C2CNCc3c2ccc2ccccc32)cc1 (stereo unspecified) | 82% (active)
30 | COCc1nc2ccccc2n1Cc1ccccc1Br | 12.1%
31 | CCOc1ccc(Cn2nnc(C(=O)NCc3ccccc3)c2N)cc1 | 83.3% (active)
32 | COc1ccc(Cl)cc1C(=O)NNC(=S)NC(=O)/C=C/c1ccco1 | 55.3% (active)
33 | Cc1cccc(N(C(=O)c2ccc(CN3CCOCC3)o2)C(C(=O)NC2CCCCC2)c2ccc(F)cc2)c1 (stereo unspecified) | 0.09%
34 | CN(C(=O)CN(CCO)CC(=O)N(C)C(C)(C)Cc1ccccc1)C(C)(C)Cc1ccccc1 | 125% (active)
35 | CCOC(=O)c1cc2c(=O)[nH]c(C(Cl)(Cl)Cl)nc2o1 | 2.83%
36 | Cc1ccc(C)c(-n2nnnc2SCC(=O)c2c(N)n(C)c(=O)n(C)c2=O)c1 | 2.95%
37 | Cn1ccsc1=NC(=O)c1cc(S(=O)(=O)N2CCOCC2)ccc1Cl | 4.63%
38 | O=C(NCc1ccccc1)[C@H]1CCCN1C(=O)[C@H]1CCCN1C(=O)N1CCOCC1 | 1.52%
39 | O=C(CC(O)(C(F)(F)F)C(F)(F)F)Nc1ccc(Cl)c(Cl)c1 | 12.3%
40 | O=C(NCCC1=CCCCC1)c1ccc(-n2cncn2)cc1 | 1.68%
41 | CCCCOCC1CN(CCCC)S(=O)(=O)c2c(Oc3ccc(F)cc3)cccc2O1 (stereo unspecified) | 1.51%
42 | Cc1ccccc1-c1nc(CS(=O)(=O)CC(=O)NC(C)c2ccccc2)c(C)o1 (stereo unspecified) | -0.93%
43 | COc1ccc(-n2cc(CNC3CCOCC3)c(-c3cccc(F)c3)n2)cc1 | 7.84%
44 | COc1cc(NS(=O)(=O)c2ccc(NC(=S)NC(=O)c3ccccc3)cc2)nc(OC)n1 | -5.7%

Row | Compound | activation
45 | Cc1cccc(CCNS(=O)(=O)c2ccc(S(=O)(=O)NC3CCCC3)cc2)c1 | 42.8% (active)
46 | O=C(NCCc1ccccc1)C1CC1 | 20.1%
47 | COC(=O)Cc1csc(Nc2c(C)n(C)n(-c3ccccc3)c2=O)n1 | 7.82%
48 | Nc1cccc2c1C(=O)N(Cc1nnc(-c3ccccc3Br)o1)C2=O | 75.4% (active)
49 | C[C@H]1CN([C@@H](C)CO)C(=O)CCCn2nncc2CO[C@@H]1CN(C)C(=O)Nc1ccc(N2CCN(C)CC2)cc1 | 0.67%
50 | Cn1cnnc1SCc1nnc(-c2ccccc2Br)o1 | 11.2%
51 | Cc1c([N+](=O)[O-])c(N)nn1C | 2.61%
52 | Cc1cc(C(=O)NNC(=S)Nc2ccccc2C)cs1 | 7.69%
53 | NC(=O)Nc1ccccc1C(=O)NCCc1ccccc1 | 10.1%
54 | Cc1nc(NC(=O)C(C)(C)C)sc1[N+](=O)[O-] | 1.6%
55 | CC(C)CNc1cccc2c1S(=O)(=O)N[C@H](CC(C)C)CO2 | -0.51%
56 | CCCCCC(=O)NC(=S)NNC(=O)c1ccc([N+](=O)[O-])cc1 | 71.7% (active)
57 | CC(NC(=O)c1cc(-c2ccccc2)on1)c1ccccc1 (stereo unspecified) | 52% (active)
58 | CC1(Oc2ccccc2-c2ccno2)CCN(Cc2ccc(-c3ccccc3)o2)C1 (stereo unspecified) | 1.77%
59 | COC(=O)[C@]12C[C@H](CC(=O)N3CCN(C(=O)C4CC4)CC3)C(=O)N(Cc3ccc4c(c3)OCO4)C1=C[C@H](C(C)(C)C)O[C@@H]2C | 1.35%
60 | CSc1nc(N)c(C#N)c(-c2ccccc2Cl)c1C#N | 56.9% (active)
61 | Cc1ccc(NC(=S)Nc2ncccc2C)c(C)c1 | -3.17%
62 | COC(=O)c1cc2c(c3c4cc(F)ccc4n(S(=O)(=O)c4ccccc4)c13)C(=O)N(Cc1ccccc1OC)C2 | 0.14%
63 | CC(C)[C@H](NC(=O)N1CCn2c1nc1ccccc12)C(=O)NC1CC1 | 1.88%
64 | Nc1ncnc2c1ncn2C1OC(CO)CC1O (stereo unspecified) | 1.93%
65 | Cc1cc(CN(C)C(=O)c2cc(COc3ccc(C)c(C)c3)on2)n[nH]1 | 2.87%
66 | COc1ccc(-c2ccccc2C2Cc3nnccc3CN2C(=O)Nc2ccccc2)cc1 (stereo unspecified) | -0.83%

Row | Compound | activation
67 | Cc1ccc2c(c1)NCC(C(=O)NC1CCC(C)CC1)O2 (stereo unspecified) | -0.02%
68 | CC(=O)NC1C(Oc2ccc(C)cc2)OC2COC(c3ccco3)OC2C1O (stereo unspecified) | 1.22%
69 | C[C@H](CO)N1C[C@H](C)[C@@H](CN(C)C(=O)Nc2ccccc2F)OCc2cn(nn2)CCCC1=O | 0.9%
70 | CCCCOC(=O)CCCc1ccc([N+](=O)[O-])cc1[N+](=O)[O-] | -2.61%
71 | CC(=O)N(CC(O)CO)c1c(I)c(C(=O)NCC(O)CO)c(I)c(C(=O)NCC(O)CO)c1I (stereo unspecified) | 0.12%
72 | CN(c1cccc(NC(=O)c2ccc(CN3CCc4ccccc4C3)cc2)c1)S(C)(=O)=O | 7.79%
73 | N#CCSc1ccccc1NC(=O)CN1C(=O)NC(CCc2ccccc2)C1=O (stereo unspecified) | 4.54%
74 | CCOc1ccc(-n2c(SCC(=O)NC3CCS(=O)(=O)C3)nnc2-c2cccnc2)cc1 (stereo unspecified) | -0.1%
75 | CCCCCCCCN1C(=O)[C@@H](CC(=O)N2CCN(C(=O)OCC)CC2)C[C@@]2(C(=O)OC)C1=C[C@H](C1CCCC1)O[C@@H]2C | -2.04%
76 | CCCc1cc(C(=O)Nc2ccc(C(=O)OC)cc2)cs1 | 42.9% (active)
77 | CCCCc1c(-c2ccc(Cl)cc2)ncn1CCc1ccccc1OC | 54.2% (active)
78 | O=C(CSc1nc(-c2ccco2)cc(C(F)(F)F)n1)N1CCc2ccccc2C1 | 19.4%
79 | COC(=O)C(C(=O)OC)c1ccccc1NS(=O)(=O)c1cccc2ccccc12 | -0.61%
80 | Cc1ccc(OCC(=O)Nc2ccc(C(=O)O)cc2NC(=O)COc2ccc(C)c(C)c2)cc1C | 3.56%
81 | COC(=O)[C@]12C[C@H](CC(=O)NCCc3ccccc3OC)C(=O)N(Cc3ccccc3)C1=C[C@H](C(C)C)O[C@@H]2C1CC1 | 30.4%
82 | CC1CCc2sc3nc(N4CCN(CCO)CC4)n4ncnc4c3c2C1 (stereo unspecified) | 13.3%
83 | C[C@H](O)[C@@H]1C(=O)N2CCc3c([nH]c4c(-c5ccc6c(c5)OCO6)cccc34)[C@@H]2C[C@@H]1N(C)C(=O)c1ccco1 | 14.6%
84 | O=C(CN1CCSCC1)N/N=C/c1ccc(Cl)cc1 | 12.7%
85 | Cc1ccc(C)n1-c1ccncc1 | 2.15%
86 | CN(CCO)C(=O)c1nc[nH]c1C(=O)N(C)Cc1ccccc1 | 0.95%
